Measurements reported in ChEMBL document CHEMBL1141286, “Benzochromenones from the marine crinoid Comantheria rotula inhibit hypoxia-inducible factor-1 (HIF-1) in cell-based reporter assays and differentially suppress the growth of certain tumor cell lines” (J Nat Prod, 2007).
pIC50: −log10 of the molar value. Calls of active or inactive are those of the source. The calls are words filed in the database; no cut-off is given here.

How the values were obtained:
A549 = assay: Growth inhibition of human A549 cells; assay type: functional
Malme-3M = assay: Growth inhibition of human MALME-3M cells; assay type: functional
HL-60 = assay: Growth inhibition of human HL60 cells; assay type: functional
NCI-H460 = assay: Growth inhibition of human NCI-H460 cells; assay type: functional
A498 = assay: Growth inhibition of human A498 cells; assay type: functional
SF-268 = assay: Growth inhibition of human SF268 cells; assay type: functional
HCT-116 = assay: Growth inhibition of human HCT116 cells; assay type: functional
NCI-H226 = assay: Growth inhibition of human NCI-H226 cells; assay type: functional
M14 = assay: Growth inhibition of human M14 cells; assay type: functional
MDA-MB-231 = assay: Growth inhibition of human MDA-MB-231 cells; assay type: functional
KM12 = assay: Growth inhibition of human KM12 cells; assay type: functional
NCI/ADR-RES = assay: Growth inhibition of human NCI/ADR-RES cells; assay type: functional
[1] = DPPH radical scavenging activity relative to Trolox; assay type: functional; design: concentration or dose not given beside the values
Summary of the method: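 Compounds were made up as DMSO stocks and diluted in isopropanol to a final 10 μM. Each was mixed with DPPH in isopropanol at 10 μM or 30 μM DPPH, and absorbance was read at 515 nm. Scavenging was calculated as [1 − OD515(compound)/OD515(control)] × 100, then expressed as a percentage of Trolox activity. One experiment was run in triplicate.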

EKVX = assay: Growth inhibition of human EKVX cells; assay type: functional
SF-539 = assay: Growth inhibition of human SF539 cells; assay type: functional
NCI-H322M = assay: Growth inhibition of human NCI-H322M cells; assay type: functional
UO-31 = assay: Growth inhibition of human UO31 cells; assay type: functional
[2] = Inhibition of 1,10-phenanthroline-induced HIF1 activation in T47D cells by TK-luciferase assay; assay type: cell-based; details: Homo sapiens
Summary of the method: (§1)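 HIF-1 reporter (pHRE-TK-Luc) assays in transfected PC-3 or T47D cells; HIF-1 induced by hypoxia or by the hypoxia mimetic 1,10-phenanthroline (10 μM); compounds at half-log concentrations; luciferase activity measured; IC50 from experiments in triplicate.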

786-0 = assay: Growth inhibition of human 786-0 cells; assay type: functional
SR = assay: Growth inhibition of human SR cells; assay type: functional
HT-29 = assay: Growth inhibition of human HT29 cells; assay type: functional
BT-549 = assay: Growth inhibition of human BT549 cells; assay type: functional
SK-OV-3 = assay: Growth inhibition of human SK-OV3 cells; assay type: functional
SK-MEL-5 = assay: Growth inhibition of human SK-MEL5 cells; assay type: functional
NCI-H522 = assay: Growth inhibition of human NCI-H522 cells; assay type: functional
TK-10 = assay: Growth inhibition of human TK10 cells; assay type: functional
RXF 393 = assay: Growth inhibition of human RXF393 cells; assay type: functional
K562 = assay: Growth inhibition of human K562 cells; assay type: functional
SNB-19 = assay: Growth inhibition of human SNB19 cells; assay type: functional
U-251 = assay: Growth inhibition of human U251 cells; assay type: functional
Hs-578T = assay: Growth inhibition of human HS578T cells; assay type: functional
CAKI-1 = assay: Growth inhibition of human CAKI1 cells; assay type: functional
T47D = assay: Inhibition of 1,10-phenanthroline-induced VEGF protein secretion in human T47D cells at 10 uM after 16 hrs by ELISA; assay type: functional, cell-based
Summary of the method: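 T47D cells stimulated with 1,10-phenanthroline, compound at 10 μM; secreted VEGF in conditioned media by ELISA, normalized to cell-lysate protein.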

OVCAR-4 = assay: Growth inhibition of human OVACAR4 cells; assay type: functional
MOLT-4 = assay: Growth inhibition of human MOLT4 cells; assay type: functional
OVCAR-8 = assay: Growth inhibition of human OVACAR8 cells; assay type: functional
[3] = Inhibition of 1,10-phenanthroline-induced HIF1 activation in PC3 cells by TK-luciferase assay; assay type: cell-based; details: Homo sapiens, PC-3; summary of the method: as §1
LOX IMVI = assay: Growth inhibition of human LOXIMVI cells; assay type: functional
HCC 2998 = assay: Growth inhibition of human HCC2998 cells; assay type: functional
[4] = read-out: Log LC50 (the source's name) (converted)

COc1cc(O)cc2cc3oc(C)cc(=O)c3c(O)c12
GI50 (A549): 29.5 µM
CC50 (A549; [4]): > 100 µM
TGI (A549; read-out: Log TGI (converted)): > 100 µM
GI50 (Malme-3M): 35.5 µM
CC50 (Malme-3M; [4]): > 100 µM
TGI (Malme-3M; read-out: Log TGI (converted)): 95.5 µM
GI50 (HL-60): 20.9 µM
LC50 (HL-60): 83.2 µM
TGI (HL-60; read-out: Log TGI (converted)): 41.7 µM
GI50 (NCI-H460): 19.1 µM
CC50 (NCI-H460; [4]): > 100 µM
TGI (NCI-H460; read-out: Log TGI (converted)): 50.1 µM
GI50 (A498): 0.617 µM
LC50 (A498): > 100 µM
TGI (A498; read-out: Log TGI (converted)): 11.7 µM
GI50 (SF-268): 30.2 µM
LC50 (SF-268): > 100 µM
TGI (SF-268; read-out: Log TGI (converted)): > 100 µM
GI50 (HCT-116): 14.5 µM
CC50 (HCT-116; [4]): 63.1 µM
TGI (HCT-116; read-out: Log TGI (converted)): 30.2 µM
GI50 (NCI-H226): 22.4 µM
CC50 (NCI-H226; [4]): > 100 µM
TGI (NCI-H226; read-out: Log TGI (converted)): > 100 µM
GI50 (M14): 20 µM
LC50 (50% lethal concentration) (M14): > 100 µM
TGI (M14; read-out: Log TGI (converted)): 45.7 µM
GI50 (MDA-MB-231): 17.8 µM
LC50 (MDA-MB-231): > 100 µM
TGI (MDA-MB-231; read-out: Log TGI (converted)): > 100 µM
GI50 (KM12): 18.6 µM
CC50 (KM12; [4]): 85.1 µM
TGI (KM12; read-out: Log TGI (converted)): 39.8 µM
GI50 (NCI/ADR-RES): 22.4 µM
LC50 (concentration killing 50% of cells) (NCI/ADR-RES): > 100 µM
TGI (NCI/ADR-RES; read-out: Log TGI (converted)): > 100 µM
Activity [1]: 40%
GI50 (EKVX): 37.2 µM
CC50 (EKVX; [4]): > 100 µM
TGI (EKVX; read-out: Log TGI (converted)): > 100 µM
GI50 (SF-539): 27.5 µM
LC50 (SF-539): > 100 µM
TGI (SF-539; read-out: Log TGI (converted)): 87.1 µM
GI50 (NCI-H322M): 26.9 µM
CC50 (NCI-H322M; [4]): > 100 µM
TGI (NCI-H322M; read-out: Log TGI (converted)): 95.5 µM
GI50 (UO-31): 5.13 µM
LC50 (UO-31): > 100 µM
TGI (UO-31; read-out: Log TGI (converted)): 37.2 µM
pIC50 [2]: 6.05
GI50 (786-0): 20 µM
LC50 (786-0): > 100 µM
TGI (786-0; read-out: Log TGI (converted)): 50.1 µM
GI50 (SR): 15.1 µM
CC50 (SR; [4]): > 100 µM
TGI (SR; read-out: Log TGI (converted)): 41.7 µM
GI50 (HT-29): 29.5 µM
CC50 (HT-29; [4]): > 100 µM
TGI (HT-29; read-out: Log TGI (converted)): > 100 µM
GI50 (BT-549): 20.4 µM
LC50 (BT-549): > 100 µM
TGI (BT-549; read-out: Log TGI (converted)): > 100 µM
GI50 (SK-OV-3): 31.6 µM
LC50 (SK-OV-3): > 100 µM
TGI (SK-OV-3; read-out: Log TGI (converted)): > 100 µM
GI50 (SK-MEL-5): 0.457 µM
LC50 (SK-MEL-5): 34.7 µM
TGI (SK-MEL-5; read-out: Log TGI (converted)): 12 µM
GI50 (NCI-H522): 2.19 µM
CC50 (NCI-H522; [4]): 93.3 µM
TGI (NCI-H522; read-out: Log TGI (converted)): 22.9 µM
GI50 (TK-10): 20.4 µM
LC50 (TK-10): > 100 µM
TGI (TK-10; read-out: Log TGI (converted)): 61.7 µM
GI50 (RXF 393): 20.4 µM
LC50 (RXF 393): > 100 µM
TGI (RXF 393; read-out: Log TGI (converted)): 53.7 µM
GI50 (K562): 14.8 µM
CC50 (K562; [4]): > 100 µM
TGI (K562; read-out: Log TGI (converted)): 49 µM
GI50 (SNB-19): 32.4 µM
LC50 (SNB-19): > 100 µM
TGI (SNB-19; read-out: Log TGI (converted)): > 100 µM
GI50 (U-251): 33.1 µM
LC50 (U-251): > 100 µM
TGI (U-251; read-out: Log TGI (converted)): > 100 µM
GI50 (Hs-578T): 0.589 µM
LC50 (Hs-578T): > 100 µM
GI50 (CAKI-1): 42.7 µM
LC50 (CAKI-1): > 100 µM
TGI (CAKI-1; read-out: Log TGI (converted)): > 100 µM
Activity (T47D): inactive
GI50 (OVCAR-4): 45.7 µM
LC50 (OVCAR-4): > 100 µM
TGI (OVCAR-4; read-out: Log TGI (converted)): > 100 µM
GI50 (MOLT-4): 17.8 µM
CC50 (MOLT-4; [4]): > 100 µM
TGI (MOLT-4; read-out: Log TGI (converted)): 51.3 µM
GI50 (OVCAR-8): 27.5 µM
LC50 (OVCAR-8): > 100 µM
TGI (OVCAR-8; read-out: Log TGI (converted)): > 100 µM
pIC50 [3]: 5.60
GI50 (LOX IMVI): 18.2 µM
LC50 (LOX IMVI): > 100 µM
TGI (LOX IMVI; read-out: Log TGI (converted)): 52.5 µM
GI50 (HCC 2998): 24.5 µM
CC50 (HCC 2998; [4]): > 100 µM
TGI (HCC 2998; read-out: Log TGI (converted)): 64.6 µM
